pEC50, pIC50: −log10 of the molar value. Active and inactive are the calls of the source. The rule behind the calls is not given here.
Experiments:
RAW264.7 [1] = assay: Cytotoxicity against mouse RAW264.7 cells assessed as decrease in cell viability after 24 hrs by MTT assay; type: cell-based; conditions: RAW264.7, 24 h
Procedure, shortened: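 RAW264.7 macrophage viability after compound exposure was measured by MTT assay. IC50 (µM) was calculated and reported with a 95% confidence interval.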

RAW264.7 [2] = assay: Antiinflammatory activity in mouse RAW264.7 cells assessed as inhibition of LPS-induced NO production after 24 hrs by Griess assay; type: functional, cell-based; conditions: for pIC50: RAW264.7, 24 h
Procedure, shortened: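 LPS-stimulated RAW264.7 cells were co-treated with compound. Nitrite, a stable NO metabolite, was measured in culture medium with Griess reagent. IC50 (µM) was reported with a 95% confidence interval.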

RAW264.7 [3] = assay: Selectivity index, ratio IC50 for cytotoxicity against mouse RAW264.7 cells to IC50 for antiinflammatory activity in mouse RAW264.7 cells; type: functional
Procedure, shortened: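 Ratio A/B in RAW 264.7 cells. A is the cytotoxicity IC50 from the MTT assay. B is the IC50 for inhibiting NO production in LPS-stimulated cells, with nitrite in the culture medium measured by Griess reagent. Both IC50s are reported with 95% confidence intervals.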

RAW264.7 [4] = assay: Antiinflammatory activity in mouse RAW264.7 cells assessed as inhibition of LPS-induced IL-12 production at 50 uM after 24 hrs by phycoerythrin staining based flow cytometry; type: functional, cell-based
Procedure, shortened: (§1)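 Cytokine bead array on protein extracts of RAW 264.7 cells treated with LPS plus compound at 50 µM. Read-outs were IL-12, IL-6, TNF-α, MCP-1 and IFN-γ, referenced to LPS-treated cells. Mean ± SD, n = 3 independent experiments.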

Mus musculus [5] = species: Mus musculus; assay: Inhibition of LPS-induced NFkappaB phosphorylation in mouse RAW264.7 cells at 50 uM after 24 hrs by Western blot analysis; type: cell-based
Procedure, shortened: (§2)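 Protein was isolated from control, LPS, and LPS + compound (50 µM) RAW 264.7 cultures and immunoblotted. iNOS, COX-2 and phospho-NF-κB were quantified densitometrically against β-actin. Mean ± SD of 3 independent experiments, compared with LPS treatment.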

Mus musculus [6] = assay: Antiinflammatory activity in BALB/c mouse assessed as inhibition of LPS-induced IL-6 production at 10 mg/kg, ip pretreated for 3 days as single dose followed by LPS administration after 24 hrs by phycoerythrin staining based flow cytometry; type: functional, organism-based
RAW264.7 [7] = assay: Antiinflammatory activity in mouse RAW264.7 cells assessed as inhibition of LPS-induced ROS production after 24 hrs by CM-H2DCFDA dye based fluorescence assay; type: functional, cell-based
Procedure, shortened: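 Intracellular ROS was measured in LPS-treated RAW 264.7 cells exposed to compounds at several doses. The read-out was mean fluorescence intensity, compared with LPS-treated cells. Data are mean ± SD of three independent experiments.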

RAW264.7 [8] = assay: Antiinflammatory activity in mouse RAW264.7 cells assessed as inhibition of LPS-induced COX-2 production at 50 uM after 24 hrs by Western blot analysis; type: functional, cell-based; procedure, shortened: as §2
RAW264.7 [9] = assay: Antiinflammatory activity in mouse RAW264.7 cells assessed as inhibition of LPS-induced iNOS production at 50 uM after 24 hrs by Western blot analysis; type: functional, cell-based; procedure, shortened: as §2
RAW264.7 [10] = assay: Antiinflammatory activity in mouse RAW264.7 cells assessed as inhibition of LPS-induced IL-6 production at 50 uM after 24 hrs by phycoerythrin staining based flow cytometry; type: functional, cell-based; procedure, shortened: as §1
RAW264.7 [11] = assay: Antiinflammatory activity in mouse RAW264.7 cells assessed as inhibition of LPS-induced TNF-alpha production at 50 uM after 24 hrs by phycoerythrin staining based flow cytometry; type: functional, cell-based; procedure, shortened: as §1
RAW264.7 [12] = assay: Antiinflammatory activity in mouse RAW264.7 cells assessed as inhibition of LPS-induced […] production at 50 uM after 24 hrs by phycoerythrin staining based flow cytometry; type: functional, cell-based; procedure, shortened: as §1
RAW264.7 [13] = assay: Antiinflammatory activity in mouse RAW264.7 cells assessed as inhibition of LPS-induced MCP-1 production at 50 uM after 24 hrs by phycoerythrin staining based flow cytometry; type: functional, cell-based; procedure, shortened: as §1
Mus musculus [14] = assay: Antiinflammatory activity in BALB/c mouse assessed as inhibition of LPS-induced IL-12 production at 10 mg/kg, ip pretreated for 3 days as single dose followed by LPS administration after 24 hrs by phycoerythrin staining based flow cytometry; type: functional, organism-based
Mus musculus [15] = assay: Antiinflammatory activity in BALB/c mouse assessed as inhibition of LPS-induced TNF-alpha production at 10 mg/kg, ip pretreated for 3 days as single dose followed by LPS administration after 24 hrs by phycoerythrin staining based flow cytometry; type: functional, organism-based
Mus musculus [16] = assay: Antiinflammatory activity in BALB/c mouse assessed as inhibition of LPS-induced […] production at 10 mg/kg, ip pretreated for 3 days as single dose followed by LPS administration after 24 hrs by phycoerythrin staining based flow cytometry; type: functional, organism-based
Mus musculus [17] = assay: Antiinflammatory activity in BALB/c mouse assessed as inhibition of LPS-induced MCP-1 production at 10 mg/kg, ip pretreated for 3 days as single dose followed by LPS administration after 24 hrs by phycoerythrin staining based flow cytometry; type: functional, organism-based
[18] = Antiviral activity against Influenza A virus A/WSN/33(H1N1) infected in MDCK cells at 50 uM preincubated for 15 mins measured after 1.5 days by CellTiter-Glo assay relative to control; type: functional, Influenza A virus (A/WSN/1933(H1N1))
[19] = Antiviral activity against Influenza A virus A/WSN/33(H1N1) infected in MDCK cells preincubated for 1 hr followed by compound wash measured after 48 hrs by plaque reduction assay; type: functional, cell-based, Influenza A virus (A/WSN/1933(H1N1))

SMILES	pIC50 (RAW264.7 [1])	pIC50 (RAW264.7 [2])	Ratio IC50 (RAW264.7 [3])	further results
CC(=O)S[C@@]12CC[C@H](O)[C@@H]1C(=O)NC2=O (relative stereo)	3.25	3.83	3.7762	
CC(=O)O[C@H]1CC[C@]2(SC(=O)c3ccc(F)cc3)C(=O)NC(=O)[C@H]12				inhibition (RAW264.7 [2]): Active
O=C(S[C@]12CC[C@H](O)[C@H]1C(=O)NC2=O)c1cccs1 (relative stereo)	1.96	4.44	297.0519	inhibition (RAW264.7 [4]): Active; inhibition (Mus musculus [5]): Active; inhibition (Mus musculus [6]): Active; inhibition (RAW264.7 [7]): Dose-dependent effect; inhibition (RAW264.7 [8]): Active; inhibition (RAW264.7 [9]): Active; inhibition (RAW264.7 [10]): Active; inhibition (RAW264.7 [11]): Active; inhibition (RAW264.7 [12]): Active; inhibition (RAW264.7 [13]): Active; inhibition (Mus musculus [14]): Active; inhibition (Mus musculus [15]): Active; inhibition (Mus musculus [16]): Active; inhibition (Mus musculus [17]): Active
O=C(Cc1ccccc1)SC1CC[C@]2(SC(=O)Cc3ccccc3)C(=O)NC(=O)[C@H]12 (stereo not given in full)	3.15	4.24	12.36	
CC(=O)O[C@H]1CCC2=C1C(=O)NC2=O	3.89	3.06	0.1477	
CC(=O)SC12CCC=C1C(=O)NC2=O (stereo not given)	3.73	4.69	9	
O=C(S[C@@]12CC[C@H](O)[C@@H]1C(=O)NC2=O)c1ccccc1Cl (relative stereo)	3.18		5.245	
O=C(Cc1ccccc1)S[C@@]12CC[C@H](O)[C@@H]1C(=O)NC2=O (relative stereo)	3.08	3.88	6.322	
O=C(S[C@@]12CC[C@H](O)[C@@H]1C(=O)NC2=O)c1ccccc1 (relative stereo)	3.32	4.14	6.622	
O=C(S[C@]12CCC[C@H]1C(=O)NC2=O)c1ccc(F)cc1 (relative stereo)	3.42	3.41	0.9841	
CC(=O)S[C@]12CCC[C@H]1C(=O)NC2=O (relative stereo)	3.17	4.23	11.39	
O=C(SC12CCC(O)C1C(=O)NC2=O)c1ccc(O)cc1 (racemic)	3.36	3.65	1.925	
O=C(S[C@]12CC[C@@H](O)[C@H]1C(=O)NC2=O)c1ccc(O)cc1	3.21	4.38	14.67	
O=C(S[C@@]12CC[C@@H](O)[C@@H]1C(=O)NC2=O)c1ccc(O)cc1	2.54	3.90	22.99	
CC(=O)OC1CC[C@]2(SC(=O)Cc3ccccc3)C(=O)NC(=O)[C@H]12 (stereo not given in full)	2.79	4.17	23.57	
O=C(S[C@]12CCC[C@H]1C(=O)NC2=O)c1ccccc1Cl (relative stereo)	3.08	4.22	13.95	
O=C1NC(=O)C2=C1CC[C@@H]2O	3.66	4.02	2.26	
CC(=O)S[C@]12CC[C@H](O)[C@H]1C(=O)NC2=O (relative stereo)	3.07	3.08	1.029	

SMILES	pIC50 (RAW264.7 [1])	pIC50 (RAW264.7 [2])	Ratio IC50 (RAW264.7 [3])	further results
CC(=O)OC1CC[C@]2(SC(=O)c3ccccc3Cl)C(=O)NC(=O)[C@H]12 (stereo not given in full)	2.04	3.99	89.51	
O=C(SC1CC[C@]2(SC(=O)c3ccc(F)cc3)C(=O)NC(=O)[C@H]12)c1ccc(F)cc1 (stereo not given in full)	3.68	4.01	2.142	
CCOC(=O)C1=C[C@@H](OC(CC)CC)[C@H](NC(C)=O)[C@@H](N)C1.O=P(O)(O)O [OSELTAMIVIR PHOSPHATE]				Activity [18]: 54%; pEC50 [19]: 4.17
CC(=O)OC1CC[C@]2(SC(=O)c3ccc(F)cc3)C(=O)NC(=O)[C@H]12 (stereo not given in full)	1.92	4.46	353.8076	inhibition (RAW264.7 [4]): Active; inhibition (Mus musculus [5]): Active; inhibition (Mus musculus [6]): Active; inhibition (RAW264.7 [7]): Dose-dependent effect; inhibition (RAW264.7 [8]): Active; inhibition (RAW264.7 [9]): Active; inhibition (RAW264.7 [10]): Active; inhibition (RAW264.7 [11]): Active; inhibition (RAW264.7 [12]): Active; inhibition (RAW264.7 [13]): Active; inhibition (Mus musculus [14]): Active; inhibition (Mus musculus [15]): Active; inhibition (Mus musculus [16]): Active; inhibition (Mus musculus [17]): Active
O=C(S[C@]12CC[C@H](O)[C@H]1C(=O)NC2=O)c1ccccc1Cl (relative stereo)	3.14	3.75	4.022	
CC(=O)SC1CC[C@]2(SC(C)=O)C(=O)NC(=O)[C@H]12 (stereo not given in full)	2.00	4.70	505.4343	inhibition (RAW264.7 [4]): Active; inhibition (Mus musculus [5]): Active; inhibition (Mus musculus [6]): Active; inhibition (RAW264.7 [7]): Dose-dependent effect; inhibition (RAW264.7 [8]): Active; inhibition (RAW264.7 [9]): Active; inhibition (RAW264.7 [10]): Active; inhibition (RAW264.7 [11]): Active; inhibition (RAW264.7 [12]): Active; inhibition (RAW264.7 [13]): Active; inhibition (Mus musculus [14]): Active; inhibition (Mus musculus [15]): Active; inhibition (Mus musculus [16]): Active; inhibition (Mus musculus [17]): Active
O=C(Cc1ccccc1)S[C@]12CC[C@H](O)[C@H]1C(=O)NC2=O (relative stereo)	3.11	3.85	5.418	
CC(=O)O[C@@H]1CC[C@@]2(SC(=O)c3ccc(F)cc3)C(=O)NC(=O)[C@@H]12				inhibition (RAW264.7 [2]): Active
O=C(S[C@]12CC[C@H](O)[C@H]1C(=O)NC2=O)c1ccc(F)cc1 (relative stereo)	3.32	3.50	1.49	
O=C(S[C@@]12CC[C@H](O)[C@@H]1C(=O)NC2=O)c1ccc(O)cc1	2.99	4.14	14.14	Activity [18]: 18.6%
O=C(Cc1ccccc1)S[C@]12CCC[C@H]1C(=O)NC2=O (relative stereo)	3.37	4.24	7.48	
O=C(Cc1ccccc1)SC12CCC=C1C(=O)NC2=O (stereo not given)	4.03	4.51	3.042	
CC(=O)OC1CC[C@]2(SC(=O)c3ccccc3)C(=O)NC(=O)[C@H]12 (stereo not given in full)	2.72	4.19	29.74	
O=C1NC(=O)C2=C1CCC2SC(=O)c1cccs1 (stereo not given)	4.57	4.19	0.4108	
O=C(S[C@]12CC[C@H](O)[C@H]1C(=O)NC2=O)c1ccccc1 (relative stereo)	1.77	4.19	261.7025	
O=C1NC(=O)C2=C1CC[C@H]2O	3.50	3.92	2.631	
CC(=O)O[C@@H]1CC[C@]2(SC(=O)c3ccc(F)cc3)C(=O)NC(=O)[C@H]12				inhibition (RAW264.7 [2]): Active

Source: ChEMBL document CHEMBL4052621, “Identification of new anti-inflammatory agents based on nitrosporeusine natural products of marine origin” (Eur J Med Chem, 2017)
